# Bioassay records (PubChem)
# A selection: hits, their analogues and other compounds. The true share with any hit is near 3.5%.
# STAT1 act: STAT1 signaling activators, primary screen, cell-based, HTS, luciferase reporter; NIH 3T3 STAT1-luciferase reporter, IFN-gamma, luminescence; 100% = IFN-gamma alone, no compound; activation (% of control), % at 5.5 µM; 200,000 compounds, 2.6% hits; AID 932, 2007;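 active = activation above the screen-wide mean activation plus 3 SD, cut at about 130% in these data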;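 also: raw ratio to IFN-gamma control signal so 100% means no change and 0% no light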
# FLuc inh counter: firefly luciferase enzyme inhibitors, primary screen, artefact control for luciferase-based inhibitor screens, biochemical, luminescence, ATPLite. 10 min. inhibition, % at 10 µM. 200,000 compounds, 1.5% hits;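 active = inhibition above about 50% when tested at 10 µM, limit read from the data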
# Target sequence (P08659 whole entry, looked up): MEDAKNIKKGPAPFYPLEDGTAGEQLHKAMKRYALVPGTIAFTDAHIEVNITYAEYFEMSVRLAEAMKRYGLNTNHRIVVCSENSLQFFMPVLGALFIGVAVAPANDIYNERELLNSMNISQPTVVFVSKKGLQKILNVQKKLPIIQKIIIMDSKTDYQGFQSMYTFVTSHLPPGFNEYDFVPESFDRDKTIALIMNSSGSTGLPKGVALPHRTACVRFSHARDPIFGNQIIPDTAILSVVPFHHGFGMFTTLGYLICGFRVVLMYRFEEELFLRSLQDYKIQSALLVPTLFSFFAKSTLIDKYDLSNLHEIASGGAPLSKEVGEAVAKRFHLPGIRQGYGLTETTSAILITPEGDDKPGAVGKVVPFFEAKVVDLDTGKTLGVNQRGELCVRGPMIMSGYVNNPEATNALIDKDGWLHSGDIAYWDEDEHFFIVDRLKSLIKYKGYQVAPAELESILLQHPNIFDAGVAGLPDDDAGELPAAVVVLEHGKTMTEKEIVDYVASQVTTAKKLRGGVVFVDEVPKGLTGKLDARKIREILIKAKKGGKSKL
# FLuc act counter: FLuc activators, initial screening, artefact control for FLuc-dependent activation tests, biochemical, ATPlite luminescence; Luciferin 4-monooxygenase (Photinus pyralis), P08659; ATPlite luciferase biochemical, 10 min; 0 = ATP-free wells, 1 = DMSO control; activation factor at 10 µM; AID 1027, 2008; 200,000 tested, under 10 active;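 active = luciferase activation factor, scaled between plate controls, of at least 2 with compound at 10 µM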
#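 System: Luciferase/luciferin detection reagent, cell-free biochemical luciferase assay | Medium: PBS buffer for ATP | Dosing: Test compounds dosed from 2 mM stocks in 100% DMSO | Timing: 10 min at ambient temperature | Signal: Luminescence measurement of luciferase light output | Evaluation: Luciferase activation, seen as luminescence increase over controls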
# NF-kB neuron act: activators of NF-kB expression in neurons, primary screen, cell-based, HTS. fold change at 12.5 µM. 190,000 compounds, 1.6% hits. human neuronal cells, NF-kB reporter expression; stronger effect = higher value; in the data active = fold change above about 3.3
# Pf gametocyte: late stage P. falciparum gametocyte viability inhibitors, primary screen, ATP luminescence, HTS | AID 743093, 2013 | inhibition, % at 10.9 µM | 150,000 compounds, 0.065% hits | P. falciparum stage V gametocytes, 24 h;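 active = inhibition above the mean plus 3 SD of compounds within the control limits, set per campaign, cut at about 38% in these data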;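 also: 0% = DMSO wells and 100% = medium only without gametocytes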
# APP 5'UTR act: activators of APP 5'UTR luciferase reporter, primary screen, SH-SY5Y cells. SH-SY5Y APP 5'UTR luciferase reporter, luminescence; zero percent = DMSO vehicle wells. activation, % at 2 µM. 190,000 compounds, 1% hits;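 active = activation above a set limit, based on mean plus 3 SD of controls, cut at about 140% in these data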
# An asterisk follows results filed as active; . = no result shown.
SMILES,STAT1 act,FLuc inh counter,FLuc act counter,NF-kB neuron act,Pf gametocyte,APP 5'UTR act
O=C(NCc1ccco1)c1cc(-c2ccccc2)on1,131*,10,0.9,4.5*,.,68
Nc1[nH]n(-c2ccccc2)c(=O)c1N=Nc1ccc2c(c1)OCO2,.,.,.,.,7,.
CC(C)Nc1ncnc2c1cnn2-c1ccc(Cl)cc1,93,64*,0.4,1.1,.,155*
O=C(Nc1cccc(O)c1)c1cc(-c2ccco2)on1,98,76*,0.2,1.9,.,14
O=[N+]([O-])c1ccc2oc(-c3ccccc3)nc2c1,145*,18,0.8,4.2*,3,112
CS(=O)(=O)N1CCN(C2CCN(Cc3ccccc3)CC2)CC1,101,-8,1.1,0.96,.,-16
CCOc1ccc(N(CC(=O)Nc2cc(Cl)ccc2C)S(C)(=O)=O)cc1,.,.,.,.,-1,.
O=C(Nc1ccc(F)c([N+](=O)[O-])c1)c1ccc2c(c1)OCCO2,105,28,0.7,1.9,11,56
Cn1c(-c2ccccc2)c(/C=N/NC(=O)c2cccnc2)c2ccccc21,131*,33,0.7,1.2,.,4
Cc1cc(C)nc(Nc2nc3ccccc3s2)n1,129*,8,0.9,1.2,1,147*
O=C(Nc1ccccc1)Nc1ccc2ncoc2c1,132*,22,0.8,1.8,-4,65
O=C(OC1CCOC1=O)c1cc(-c2cccc(Br)c2)nc2ccccc12 (stereo unspecified),93,0,1,1.2,-22,1
C/C(=N/OCc1ccc(Br)cc1)c1ccccn1,138*,45,0.5,4*,7,197*
COc1ccc(/C=C/C(=O)O/N=C(\N)c2ccccc2)cc1OC,137*,-1,1,2,0,87
C[C@H](CO)N1C[C@H](C)[C@@H](CN(C)S(=O)(=O)c2ccccc2)Oc2c(NS(=O)(=O)c3ccccc3)cccc2C1=O,.,.,.,.,3,.
COc1ccc(/C=N/NC(=O)COc2ccccc2-c2ccccc2)cc1,94,-2,1,5.3*,.,-97
Cc1cc(C)n(CC(O)COc2ccc3ccccc3c2)n1 (stereo unspecified),133*,0,1,2.2,1,19
CCCC(=O)N1CCc2cc(-c3nc(N)sc3C)ccc21,137*,15,0.8,2,.,42
CCOC(=O)c1ccc(N/C=C/C(=O)c2ccc(OC)cc2)cc1,98,-4,1,1.6,.,5
O=C(CSc1nnc2ccccn12)Nc1ccc2c(c1)OCCO2,139*,5,0.9,1.8,-11,39
O=C(N/N=C/c1ccccn1)c1ccc([N+](=O)[O-])cc1,133*,67*,0.3,1.5,-33,16
Cc1c(C(=O)OCC(C)C)[nH]c2c1C(=O)CC(c1ccco1)C2 (stereo unspecified),102,-4,1,2.9,.,-96
Fc1ccc(-c2cnn3c(-c4ccncc4)ccnc23)cc1,148*,76*,0.2,6.4*,.,199*
CN(C)c1ccc(/C=C2\CCCCC2=O)cc1,121,34,0.7,4.2*,.,160*
COc1ccc(NC(=S)NNC(=O)c2cccs2)cc1,115,4,1,1.6,.,42
SMILES,STAT1 act,FLuc inh counter,FLuc act counter,NF-kB neuron act,Pf gametocyte,APP 5'UTR act
O=C(O)/C=C/C(=O)Nc1ccc(OCc2ccccc2)cc1,.,.,.,.,6,.
CC(=O)c1cccc(NC(=O)c2ccc(C(=O)Nc3cccc(C(C)=O)c3)nc2)c1,97,-1,1,0.81,14,-4
c1ccc(OCCOc2ncnc3sccc23)cc1,131*,-4,1,2.7,.,67
Cc1cc(C)n2nc(-c3ccc(Br)cc3)cc2n1,.,.,.,.,18,.
Cc1ccc(-c2cc(C(=O)OCn3nnc4ccccc4c3=O)c3ccccc3n2)cc1,107,-1,1,0.81,.,1
O=C(Nc1ccc(Cl)cc1)c1ccc(Br)cc1F,140*,32,0.7,7.8*,-23,150*
c1ccc(C2CCC(N3CCNCC3)CC2)cc1 (stereo unspecified),94,3,1,1,26,8
CCCCC(=O)Nc1cc2nn(-c3ccc(OC)cc3)nc2cc1C,111,2,1,1.3,20,15
Cc1cc(C)cc(N2C(=O)CC(c3ccccc3)CC2=O)c1,.,.,.,.,-2,.
Cc1ccc(Nc2nc(N)nc(CSc3nccn3C)n2)cc1,146*,20,0.8,3.8*,-28,140*
Cc1ccc(N2CCN(C(=S)Nc3ccc(Cl)cc3)CC2)cc1,.,.,.,.,13,.
CCOc1ccc(/C=N/NC(=O)c2cc(-c3ccco3)nc3ccccc23)cc1,96,53*,0.5,1.3,.,-18
c1ccc(-c2noc(CC3CCCCC3)n2)cc1,136*,9,0.9,1.6,10,59
CCOc1cc(C(=O)N/N=C/c2cn(-c3ccccc3)nc2-c2cc3ccccc3o2)cc(OCC)c1OCC,.,.,.,.,15,.
C/C(=N\Nc1ccccn1)c1ccc(N2CCOCC2)cc1,141*,31,0.7,3.1,.,46
O=C(c1cc(-c2ccc(F)cc2)on1)N1CCCC1,121,64*,0.4,3.5*,-2,80
CCOc1ccc(C(=O)Nc2cc(C)on2)cc1,104,74*,0.3,3.6*,10,109
CCc1ccc(N2C(=O)CN(Cc3cccs3)C2=S)cc1,104,4,1,1.2,.,-8
Cc1ccc(OCC(=O)N2CC(C)OC(C)C2)c([N+](=O)[O-])n1 (stereo unspecified),108,-5,1.1,1,-2,-23
Cc1ccc(SCC(=O)Nc2ccc(N3CCOCC3)cc2)c(C)c1,96,-5,1.1,1.1,14,4
O=C1CC(c2ccc(Cl)cc2)CC(=O)C1CS(=O)(=O)c1ccccc1 (stereo unspecified),106,-9,1.1,0.99,-16,19
CCOC(=O)Nc1nc(-c2ccccc2)c(C(=O)c2ccccc2)s1,102,-2,1,3.6*,.,-94
CCNC(=O)NC(=O)C(C)OC(=O)Cc1coc2cc3c(cc12)CCC3 (stereo unspecified),97,-3,1,0.99,.,14
C/C(=N\NC(=O)c1ccoc1C)c1cccnc1,143*,13,0.9,12*,3,152*
Cc1ccccc1C(C(=O)NC1CCCC1)N(C(=O)CNC(=O)c1ccco1)c1cccnc1 (stereo unspecified),116,-3,1,1.1,.,8
Cc1cccc2cc(CN(CCN3CCOCC3)C(=O)NCc3ccccc3)c(=O)[nH]c12,100,-7,1.1,1.1,.,-7
C/C(=N\NC(=O)c1ccc2c(c1)OCO2)c1ccco1,92,82*,0.2,2.8,8,60
CCOC(=O)N1CCN(CC(=O)Nc2ccc(C)c(Br)c2)CC1,100,-1,1,0.75,.,-20
O=C(Cc1ccccc1)NCc1ccc(-n2cccc2)cc1,106,3,1,1.1,7,-1
